From the M2OR odorant receptor database
Where a chain is given by its changes, count along the chain named.

How the values were obtained:
Conditions in all cases: stereoisomer not certain
OR5T3 (Homo sapiens) = biological target: T1, OR5T3 (Homo sapiens) (UniProt Q8NGG3)
T1 sequence (whole entry): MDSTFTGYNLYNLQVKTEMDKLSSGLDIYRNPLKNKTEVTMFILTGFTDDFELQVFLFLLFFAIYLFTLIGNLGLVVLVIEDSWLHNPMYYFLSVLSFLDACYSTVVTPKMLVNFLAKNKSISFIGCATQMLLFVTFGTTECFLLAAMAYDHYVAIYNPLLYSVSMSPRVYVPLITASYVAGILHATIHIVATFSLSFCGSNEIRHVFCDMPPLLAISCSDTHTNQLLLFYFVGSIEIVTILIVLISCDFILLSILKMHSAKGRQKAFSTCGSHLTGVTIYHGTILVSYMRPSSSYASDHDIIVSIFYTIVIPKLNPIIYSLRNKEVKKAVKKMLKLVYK
In short: (§1)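 Transient luciferase assays in mammalian cell lines were common, though methods varied by source. The values come from published papers and their supplementary material, with extra details from the original authors when needed. Responsive refers to a measured signal the original authors judged statistically different from baseline, and non-responsive (inactive) to the remainder.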

OR5V1 (Homo sapiens) = biological target: T2, OR5V1 (Homo sapiens) (UniProt Q9UGF6)
T2 sequence (whole entry): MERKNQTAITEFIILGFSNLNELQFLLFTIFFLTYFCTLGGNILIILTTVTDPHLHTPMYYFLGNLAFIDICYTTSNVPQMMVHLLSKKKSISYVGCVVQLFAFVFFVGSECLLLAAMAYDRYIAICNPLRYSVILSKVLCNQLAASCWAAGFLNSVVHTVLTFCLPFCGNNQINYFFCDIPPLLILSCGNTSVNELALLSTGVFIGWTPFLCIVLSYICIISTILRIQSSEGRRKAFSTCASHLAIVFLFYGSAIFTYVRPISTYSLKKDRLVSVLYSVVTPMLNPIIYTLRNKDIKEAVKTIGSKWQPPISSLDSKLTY
In short: as §1

OR5W2 (Homo sapiens) = biological target: T3, OR5W2 (Homo sapiens) (UniProt Q8NH69)
T3 sequence (whole entry): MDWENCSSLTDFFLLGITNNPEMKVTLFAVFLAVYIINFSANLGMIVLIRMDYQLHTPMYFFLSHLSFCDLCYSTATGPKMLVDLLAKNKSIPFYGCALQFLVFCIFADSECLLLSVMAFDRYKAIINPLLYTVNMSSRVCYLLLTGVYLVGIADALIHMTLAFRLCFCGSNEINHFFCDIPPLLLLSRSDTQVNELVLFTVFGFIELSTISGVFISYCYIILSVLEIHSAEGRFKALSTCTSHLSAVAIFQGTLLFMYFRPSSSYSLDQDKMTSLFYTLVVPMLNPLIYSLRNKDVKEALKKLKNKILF
In short: as §1

OR6A2 (Homo sapiens) = biological target: T4, OR6A2 (Homo sapiens) (UniProt O95222)
T4 sequence (whole entry): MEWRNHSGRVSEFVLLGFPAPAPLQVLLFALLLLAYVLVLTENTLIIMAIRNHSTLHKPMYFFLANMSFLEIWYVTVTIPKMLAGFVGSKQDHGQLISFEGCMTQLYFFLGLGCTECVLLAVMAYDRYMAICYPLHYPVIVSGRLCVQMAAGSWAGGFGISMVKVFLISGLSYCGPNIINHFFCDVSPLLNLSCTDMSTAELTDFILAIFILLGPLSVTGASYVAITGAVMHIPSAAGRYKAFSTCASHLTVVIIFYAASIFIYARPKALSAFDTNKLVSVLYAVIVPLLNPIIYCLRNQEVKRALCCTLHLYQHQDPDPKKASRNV
In short: as §1

OR6B1 (Homo sapiens) = biological target: T5, OR6B1 (Homo sapiens) (UniProt O95007)
T5 sequence (whole entry): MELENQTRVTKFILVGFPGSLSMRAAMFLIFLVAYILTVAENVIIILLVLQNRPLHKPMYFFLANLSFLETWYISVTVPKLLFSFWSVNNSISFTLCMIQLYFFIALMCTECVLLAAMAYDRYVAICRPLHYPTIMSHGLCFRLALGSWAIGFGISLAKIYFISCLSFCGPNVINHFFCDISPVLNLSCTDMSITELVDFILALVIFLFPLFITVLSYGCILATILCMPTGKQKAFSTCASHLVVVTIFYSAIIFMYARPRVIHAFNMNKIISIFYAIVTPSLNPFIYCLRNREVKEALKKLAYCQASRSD
In short: as §1

OR6B2 (Homo sapiens) = biological target: T6, OR6B2 (Homo sapiens) (UniProt Q6IFH4)
T6 sequence (whole entry): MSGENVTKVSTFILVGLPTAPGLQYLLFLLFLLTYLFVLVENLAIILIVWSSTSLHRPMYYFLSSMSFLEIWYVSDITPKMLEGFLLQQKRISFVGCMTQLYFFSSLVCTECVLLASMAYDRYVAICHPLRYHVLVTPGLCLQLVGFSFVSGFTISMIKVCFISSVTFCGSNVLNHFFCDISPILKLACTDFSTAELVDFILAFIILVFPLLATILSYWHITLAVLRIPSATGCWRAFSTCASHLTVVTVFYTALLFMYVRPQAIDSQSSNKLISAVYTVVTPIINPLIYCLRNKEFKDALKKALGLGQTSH
In short: as §1

OR6B3 (Homo sapiens) = biological target: T7, OR6B3 (Homo sapiens) (UniProt Q8NGW1)
T7 sequence (whole entry): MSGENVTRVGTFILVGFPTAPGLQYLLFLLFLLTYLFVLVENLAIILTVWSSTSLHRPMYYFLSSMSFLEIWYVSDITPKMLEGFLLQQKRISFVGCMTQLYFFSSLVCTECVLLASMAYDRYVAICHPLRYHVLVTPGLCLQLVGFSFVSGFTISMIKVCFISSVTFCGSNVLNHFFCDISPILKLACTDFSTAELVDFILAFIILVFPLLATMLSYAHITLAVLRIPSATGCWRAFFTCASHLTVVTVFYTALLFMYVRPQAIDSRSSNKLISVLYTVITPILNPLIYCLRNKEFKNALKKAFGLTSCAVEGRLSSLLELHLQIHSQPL
In short: as §1

OR6C1 (Homo sapiens) = biological target: T8, OR6C1 (Homo sapiens) (UniProt Q96RD1)
T8 sequence (whole entry): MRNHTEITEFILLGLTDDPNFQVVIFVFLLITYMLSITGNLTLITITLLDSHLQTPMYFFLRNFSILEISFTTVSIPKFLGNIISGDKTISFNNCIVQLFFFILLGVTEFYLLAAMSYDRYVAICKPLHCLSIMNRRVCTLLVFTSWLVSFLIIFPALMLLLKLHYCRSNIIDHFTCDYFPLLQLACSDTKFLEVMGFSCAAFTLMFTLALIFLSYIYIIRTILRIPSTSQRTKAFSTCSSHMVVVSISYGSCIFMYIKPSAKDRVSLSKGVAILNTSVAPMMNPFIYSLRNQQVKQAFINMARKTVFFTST
In short: as §1

OR6C2 (Homo sapiens) = biological target: T9, OR6C2 (Homo sapiens) (UniProt Q9NZP2)
T9 sequence (whole entry): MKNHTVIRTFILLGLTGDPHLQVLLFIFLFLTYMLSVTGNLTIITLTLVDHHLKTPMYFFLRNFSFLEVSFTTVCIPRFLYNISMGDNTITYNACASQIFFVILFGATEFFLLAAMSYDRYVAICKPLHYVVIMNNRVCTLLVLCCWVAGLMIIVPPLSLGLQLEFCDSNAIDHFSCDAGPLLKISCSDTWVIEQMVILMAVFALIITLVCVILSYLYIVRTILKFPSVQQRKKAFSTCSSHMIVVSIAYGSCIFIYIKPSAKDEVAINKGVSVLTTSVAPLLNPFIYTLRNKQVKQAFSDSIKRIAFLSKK
In short: as §1

OR6C3 (Homo sapiens) = biological target: T10, OR6C3 (Homo sapiens) (UniProt Q9NZP0)
T10 sequence (whole entry): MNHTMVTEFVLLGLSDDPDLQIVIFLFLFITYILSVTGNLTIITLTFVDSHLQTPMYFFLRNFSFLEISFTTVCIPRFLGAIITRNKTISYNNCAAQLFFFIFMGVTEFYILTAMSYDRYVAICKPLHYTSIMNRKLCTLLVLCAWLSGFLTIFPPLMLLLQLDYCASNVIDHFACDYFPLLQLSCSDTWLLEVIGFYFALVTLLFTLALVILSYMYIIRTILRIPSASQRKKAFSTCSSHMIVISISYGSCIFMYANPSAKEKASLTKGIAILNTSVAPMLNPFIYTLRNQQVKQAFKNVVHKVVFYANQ
In short: as §1

OR6C4 (Homo sapiens) = biological target: T11, OR6C4 (Homo sapiens) (UniProt Q8NGE1)
T11 sequence (whole entry): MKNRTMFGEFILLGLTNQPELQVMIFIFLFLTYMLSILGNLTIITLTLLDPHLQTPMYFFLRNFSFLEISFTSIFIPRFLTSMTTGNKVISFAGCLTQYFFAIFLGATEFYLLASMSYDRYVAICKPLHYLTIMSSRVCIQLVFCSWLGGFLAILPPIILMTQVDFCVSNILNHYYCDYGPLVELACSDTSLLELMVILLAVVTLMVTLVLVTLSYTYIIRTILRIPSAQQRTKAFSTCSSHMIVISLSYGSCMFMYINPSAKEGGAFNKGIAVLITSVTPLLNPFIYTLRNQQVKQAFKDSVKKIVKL
In short: as §1

OR6C6 (Homo sapiens) = biological target: T12, OR6C6 (Homo sapiens) (UniProt A6NF89)
T12 sequence (whole entry): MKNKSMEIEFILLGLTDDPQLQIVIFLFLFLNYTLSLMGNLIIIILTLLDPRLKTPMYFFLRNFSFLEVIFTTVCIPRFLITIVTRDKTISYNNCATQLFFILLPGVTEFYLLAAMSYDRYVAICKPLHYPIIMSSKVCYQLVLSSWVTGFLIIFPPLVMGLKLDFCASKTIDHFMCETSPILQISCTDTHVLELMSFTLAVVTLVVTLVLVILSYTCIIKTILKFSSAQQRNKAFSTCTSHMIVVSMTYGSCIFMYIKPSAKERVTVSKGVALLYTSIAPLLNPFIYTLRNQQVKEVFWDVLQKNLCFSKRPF
In short: as §1

OR5T2 S4G = system: T13, OR5T2 S4G
T13 sequence (whole entry): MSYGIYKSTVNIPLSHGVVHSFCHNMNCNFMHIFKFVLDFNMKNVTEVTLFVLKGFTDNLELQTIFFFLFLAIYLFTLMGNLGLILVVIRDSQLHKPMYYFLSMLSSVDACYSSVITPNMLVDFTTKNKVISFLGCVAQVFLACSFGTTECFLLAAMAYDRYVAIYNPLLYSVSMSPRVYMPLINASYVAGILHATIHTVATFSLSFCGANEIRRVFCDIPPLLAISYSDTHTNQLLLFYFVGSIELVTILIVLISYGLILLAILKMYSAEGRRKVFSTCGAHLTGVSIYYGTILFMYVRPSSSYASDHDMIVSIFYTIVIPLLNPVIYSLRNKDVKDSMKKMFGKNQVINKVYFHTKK
In short: as §1

OR5W2 R189C = system: T14, OR5W2 R189C
T14 sequence (whole entry): T3 sequence (whole entry) with R189C
In short: as §1

OR6A2 I50V = system: T15, OR6A2 I50V
T15 sequence (whole entry): T4 sequence (whole entry) with I50V
In short: as §1

OR6B2 R122C C179R = system: T16, OR6B2 R122C C179R
T16 sequence (whole entry): T6 sequence (whole entry) with R122C, C179R
In short: as §1

OR6B3 T48I R131C = system: T17, OR6B3 T48I R131C
T17 sequence (whole entry): T7 sequence (whole entry) with T48I, R131C
In short: as §1

OR6C1 C130Y H165D V246I = system: T18, OR6C1 C130Y H165D V246I
T18 sequence (whole entry): T8 sequence (whole entry) with C130Y, H165D, V246I
In short: as §1

OR6C4 = system: T19, OR6C4
T19 sequence (whole entry): T11 sequence (whole entry) with I37V
In short: as §1

OR6C6 M6I = system: T20, OR6C6 M6I
T20 sequence (whole entry): T12 sequence (whole entry) with M6I
In short: as §1

Measured: odorant receptor agonist call;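 further: active if original authors judged signal statistically different from baseline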

CCCCC(S)C(C)CO (stereo not given)
not listed: OR5T2 S4G | OR5W2 R189C | OR6A2 I50V | OR6B2 R122C C179R | OR6B3 T48I R131C | OR6C1 C130Y H165D V246I | OR6C4 | OR6C6 M6I
inactive: all other assays above

CCC(S)C(C)CO (stereo not given)
not listed: OR5T2 S4G | OR5W2 R189C | OR6A2 I50V | OR6B2 R122C C179R | OR6B3 T48I R131C | OR6C1 C130Y H165D V246I | OR6C4 | OR6C6 M6I
inactive: all other assays above

CCCCCCC=CCCC=O
inactive: all assays above

CCCCCC(S)C(C)CO (stereo not given)
not listed: OR5T2 S4G | OR5W2 R189C | OR6A2 I50V | OR6B2 R122C C179R | OR6B3 T48I R131C | OR6C1 C130Y H165D V246I | OR6C4 | OR6C6 M6I
inactive: all other assays above

CCCCCC(=O)C(C)C(C)=O (stereo not given)
not listed: OR5T2 S4G | OR5W2 R189C | OR6A2 I50V | OR6B2 R122C C179R | OR6B3 T48I R131C | OR6C1 C130Y H165D V246I | OR6C4 | OR6C6 M6I
inactive: all other assays above

CC1=C(O)C(=O)C(C)O1 (stereo not given)
inactive: all assays above

CCCC(S)CCOC(C)=O (stereo not given)
inactive: all assays above

CC1CCCCCCCCCCCCC(=O)C1 (stereo not given)
not listed: OR5T2 S4G | OR5W2 R189C | OR6A2 I50V | OR6B2 R122C C179R | OR6B3 T48I R131C | OR6C1 C130Y H165D V246I | OR6C4 | OR6C6 M6I
inactive: all other assays above
